CAL PDZ FP-1 = human CAL PDZ-peptide interaction inhibition; Q9HD26; 330,000 compounds, 0.02% hits; AID 504414; purified CAL PDZ, TMR-peptide fluorescence polarization, 1 h; inhibition, % at 20 µM;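 active means highest replicate inhibition of at least 40%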;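 further: plate controls were DMSO neutral control wells for no effect and unlabeled competitor peptide control wells for full effect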
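Control set: unlabelled peptide and DMSO controls / Material: purified CerCALP PDZ construct / Timing: 1 h incubation at room temperature before polarization reading / Doses: 20 µM, one dose / Detection: fluorescence polarization (mP)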
ALR H2O2 inh = inhibitors of human sulfhydryl oxidase ALR | P55789 | purified ALR, DTT oxidation, H2O2 HRP-luminol luminescence | inhibition, % (concentration not given with the values) | 290,000 compounds, 3.8% hits;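 active means mean replicate inhibition above about 79%, with every replicate also reaching it, limit read from the data; inconclusive means only one of the two criteria met; inactive means mean below limit and not every replicate reaching it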
Target sequence (P55789 whole entry, looked up): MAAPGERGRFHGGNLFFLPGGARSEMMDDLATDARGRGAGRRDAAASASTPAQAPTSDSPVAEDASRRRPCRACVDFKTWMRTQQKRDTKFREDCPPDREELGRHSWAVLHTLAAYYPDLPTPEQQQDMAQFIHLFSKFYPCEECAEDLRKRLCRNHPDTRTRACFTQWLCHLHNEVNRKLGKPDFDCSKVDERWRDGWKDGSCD
CAL PDZ FP-2 = CAL PDZ (human) peptide binding inhibition; Q9HD26; inhibition, % at 24.9 µM; 300,000 compounds, 0.92% hits; purified CAL PDZ, TMR-peptide fluorescence polarization, 1 h;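 active means mean inhibition of at least 30% with at least half of replicates also reaching 30%; inconclusive means no clear call, values can overlap the other calls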;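 further: 0% = DMSO neutral control and 100% = excess unlabeled competitor peptide PRC23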
Dyrk1A ADPGlo = blocks rat Dyrk1A kinase activity. 310,000 compounds, 0.43% hits. Q63470. inhibition, % at 12.5 µM. ADP-Glo luminescence, NFATc1 peptide; in the data active means inhibition above about 50%;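 further: plate controls were vehicle with enzyme for no effect and no enzyme for full effect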
Rtt109 Vps75 = blocks Candida albicans Rtt109/Vps75 acetyltransferase activity; 330,000 compounds, 0.16% hits; purified Rtt109/Vps75, ThioGlo CoA-SH fluorescence, 4 h; inhibition, % at 34.9 µM; Q5AAJ8; AID 540336;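 active means inhibition of at least 50% in every replicate; inconclusive means best replicate reaches 50% inhibition but some replicates fall short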
An asterisk follows results filed as active; ? = inconclusive; . = no result shown. Most compounds without a hit are left out; they make up all but 4.3% or so of the library.

SMILES | CAL PDZ FP-1 | ALR H2O2 inh | CAL PDZ FP-2 | Dyrk1A ADPGlo | Rtt109 Vps75
CCN(CC)S(=O)(=O)c1ccc(Cl)c(NC(=O)COC(=O)c2ccc([N+](=O)[O-])o2)c1 | 0 | -23 | -7 | -4 | -3
O=C(Nc1ccncc1)c1cc(S(=O)(=O)N2CCCC2)ccc1Cl | 0 | -18 | -1 | 3 | 3
Cc1ccccc1NC1=NC(=S)N(c2ccccc2)C12CCOC(C)(C)C2 (centres undefined) | 17 | -14 | 42* | -2 | -8
COc1ccc(CN=C(C)c2c(C(F)(F)F)[nH]n(-c3nc4ccccc4s3)c2=O)cc1 | -1 | . | 7 | 0 | 0
COc1cc(/C=N/NC(=O)CCn2nc(C)cc2C)ccc1O | -1 | . | -3 | 16 | -9
CN(C)C(CNC(=S)Nc1cccc(Cl)c1)c1ccccc1 (centres undefined) | -1 | -15 | -1 | . | 1
CC(=O)c1c(CC(=O)O)[nH]n(-c2nc3ccccc3s2)c1=O | -2 | 97* | -3 | -8 | -14
CN(C)C(CNC(=O)CN1C(=O)NC2(CCc3ccccc32)C1=O)c1ccco1 (centres undefined) | -1 | 100* | 9 | -4 | -2
CC(C)C(=O)N1CCN(c2ccccc2N)CC1 | 0 | 99* | -1 | 2 | 1
O=C1CSC(=NC2CCCCC2)N1 | -1 | 98* | 1 | 7 | -21
C=CCn1c(C)cc(C(=O)CSc2n[nH]c(N)n2)c1C | -1 | 98* | -3 | -6 | -13
O=C(CN1C(=O)c2ccccc2C1=O)N1CCN=C1c1ccccc1 | -2 | -27 | . | 6 | 2
CCOCCc1c(O)nc(SCC(=O)N2CCOCC2)[nH]c1=O | 1 | 85* | . | 12 | -37
Brc1ccc(-c2nc3ncccn3c2Nc2ccc3c(c2)OCCO3)o1 | 1 | 98* | -6 | 6 | 22
CN(C(=O)c1ccc(NC(=O)Cc2ccc([N+](=O)[O-])cc2)cc1)C1CC1 | -1 | -2 | -9 | -6 | 3
Cn1cc(SCC(=O)N2CCN(c3ccccc3)CC2)c2ccccc21 | -1 | 98* | 1 | -6 | -6
COc1ccc(N2CCN(C(=O)[C@H](Cc3c[nH]c4ccccc34)NC(C)=O)CC2)cc1 | -7 | 98* | -3 | 1 | 3
Cc1cc(C)n2nc(SCC(=O)Nc3ccc(F)cc3[N+](=O)[O-])nc2n1 | 0 | . | 2 | . | -3
O=C(O)CCc1ccc(-c2ccccc2)n1NC(=O)c1sc2ccccc2c1Cl | -1 | 98* | -4 | -7 | 4
CCN(CC)c1ccc(N=Cc2ccc(N(CC)CC)cc2O)cc1 | -2 | 18 | . | 3 | 8
COc1ccc(NC(=O)c2ccc(Cl)c(S(=O)(=O)NCC3CCCO3)c2)c(OC)c1 (centres undefined) | -3 | -15 | 6 | -6 | 3
CCOC(=O)CSc1nnc(-c2ccoc2C)n1-c1ccc(C)cc1 | 1 | . | 45* | -4 | -9
Cc1cccc(C)c1NC(=O)CSc1nc2[nH]c(=O)cc(O)c2s1 | 0 | 0 | -3 | 0 | -10
CCOC(=O)/C(=N\Nc1cc(C(F)(F)F)ccc1Cl)N(CC)CC | 0 | 0 | . | 8 | 10
O=S(=O)(N/N=C1\CC(c2ccccc2)Oc2ccccc21)c1ccccc1 (centres undefined) | 0 | 96* | 1 | 1 | 5
SMILES | CAL PDZ FP-1 | ALR H2O2 inh | CAL PDZ FP-2 | Dyrk1A ADPGlo | Rtt109 Vps75
O=C(CCC(=O)NNC(=O)COc1ccccc1)NCc1ccccc1 | -1 | 3 | -3 | 2 | -3
Cc1ccc(S(=O)(=O)Nc2cc(C(C)C)c(O)cc2C)cc1 | -5 | 97* | -7 | 0 | 3
Cc1cc(C(=O)CSc2nc3ccccc3[nH]2)c(C)n1Cc1ccco1 | -1 | -3 | -5 | 5 | 5
CCN(CC)CCCn1c2c(c(SCC(=O)Nc3cccc4ccccc34)nc1=O)CCC2 | 0 | 70 | -1 | -1 | 1
O=c1[nH]c(/C=C/c2ccccc2Cl)c([N+](=O)[O-])c(=O)[nH]1 | -21 | 1 | -1 | -3 | 7
CCN(C(=S)NC(=O)CCc1ccccc1)c1ccccc1 | -2 | 77* | -3 | 0 | -3
COC(=O)Cc1ccc(O)c(N)c1 | -3 | 95* | -2 | -2 | 3
C=CCN=C1CC(C)(C)C(C(=O)OC)C(O)=C1C(=O)CCC (centres undefined) | 1 | -4 | . | -1 | 2
COc1ccc(C2CC(c3cccs3)=NN2C(=O)CSc2nc(=O)n3cc(C)ccc3n2)cc1 (centres undefined) | -5 | -1 | . | -4 | 7
CCOc1ccc(CCNC(=O)CCNC(=O)c2ccc(Br)cc2)cc1OCC | -2 | -3 | -3 | -1 | -7
COCC(=O)N(Cc1cc2cc(C)ccc2[nH]c1=O)c1cccc(C)c1C | 0 | 82* | -3 | 3 | 4
COc1ccc(N(CC(=O)NCc2ccc(C)cc2)S(=O)(=O)c2c(C)[nH]c(=O)[nH]c2=O)cc1 | -2 | -4 | -2 | -4 | 5
CCOC(=O)C(=O)Nc1ccccc1C(N)=O | -3 | -9 | -1 | 3 | 4

High-throughput results as filed in PubChem.
